Common to all, as to type: functional, cell-based
Holding throughout (conditions): CV-1

For experiment [1], the target named is T1, Peroxisome proliferator-activated receptor delta (Mus musculus) (UniProt P35396).
T1 sequence (whole entry): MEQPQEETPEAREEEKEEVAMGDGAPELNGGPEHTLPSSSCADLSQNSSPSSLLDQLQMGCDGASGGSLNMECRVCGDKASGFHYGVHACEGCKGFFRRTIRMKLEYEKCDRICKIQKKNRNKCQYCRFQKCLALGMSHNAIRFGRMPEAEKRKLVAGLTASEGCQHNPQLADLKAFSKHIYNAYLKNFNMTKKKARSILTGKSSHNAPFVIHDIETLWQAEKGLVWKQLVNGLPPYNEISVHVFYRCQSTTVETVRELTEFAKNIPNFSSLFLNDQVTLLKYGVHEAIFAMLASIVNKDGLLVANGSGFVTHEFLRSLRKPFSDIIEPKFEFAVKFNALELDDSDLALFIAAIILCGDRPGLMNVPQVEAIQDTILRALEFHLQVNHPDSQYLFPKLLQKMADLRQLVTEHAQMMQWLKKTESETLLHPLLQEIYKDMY
The experiment can be described thus: Agonist activity at mouse PPARdelta expressed in CV1 cells co-expressing tk-PPRE-luciferase vector assessed as transient transactivation at 20 uM after 24 hrs by luciferase reporter gene transactivation assay relative to GW0742. The method, boiled down:
(§1)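 CV-1 cells seeded at 1.5 × 10⁵ cells/well in DMEM with 10% FBS. Transient transfection for 6 h with PPAR expression vector, tk-PPRE-luciferase reporter and β-galactosidase plasmid, then 24 h of compound exposure. Luciferase read in cell lysates. β-gal read as absorbance at 410 nm. Activity expressed as luciferase/β-gal. Not active means below 10% transactivation at 20 µM. At least three separate experiments.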
Background: Reporter assays use an easily measured gene product as a stand-in for the process of interest.

The target in experiment [2] is T2, Peroxisome proliferator-activated receptor gamma (Mus musculus) (UniProt P37238).
T2 sequence (whole entry): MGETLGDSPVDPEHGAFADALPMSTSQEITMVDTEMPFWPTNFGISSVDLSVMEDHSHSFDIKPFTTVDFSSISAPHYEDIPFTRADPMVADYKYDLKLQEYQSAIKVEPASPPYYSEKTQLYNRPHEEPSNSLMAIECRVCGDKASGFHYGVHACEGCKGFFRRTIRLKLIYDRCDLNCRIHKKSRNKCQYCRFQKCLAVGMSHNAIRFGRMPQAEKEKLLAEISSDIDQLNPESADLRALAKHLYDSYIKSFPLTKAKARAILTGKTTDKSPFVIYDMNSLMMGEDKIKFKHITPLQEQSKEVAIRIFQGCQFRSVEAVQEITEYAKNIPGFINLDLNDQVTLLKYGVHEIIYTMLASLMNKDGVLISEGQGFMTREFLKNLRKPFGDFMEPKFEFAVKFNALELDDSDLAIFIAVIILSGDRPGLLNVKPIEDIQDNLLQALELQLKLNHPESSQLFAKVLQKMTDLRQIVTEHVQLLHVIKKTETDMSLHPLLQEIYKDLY
The experiment can be described thus: Agonist activity at mouse PPARgamma expressed in CV1 cells co-expressing tk-PPRE-luciferase vector assessed as transient transactivation at 20 uM after 24 hrs by luciferase reporter gene transactivation assay relative to rosiglitazone. The method in brief: as §1

The target in experiment [3] is T3, Peroxisome proliferator-activated receptor alpha (Mus musculus) (UniProt P23204).
T3 sequence (whole entry): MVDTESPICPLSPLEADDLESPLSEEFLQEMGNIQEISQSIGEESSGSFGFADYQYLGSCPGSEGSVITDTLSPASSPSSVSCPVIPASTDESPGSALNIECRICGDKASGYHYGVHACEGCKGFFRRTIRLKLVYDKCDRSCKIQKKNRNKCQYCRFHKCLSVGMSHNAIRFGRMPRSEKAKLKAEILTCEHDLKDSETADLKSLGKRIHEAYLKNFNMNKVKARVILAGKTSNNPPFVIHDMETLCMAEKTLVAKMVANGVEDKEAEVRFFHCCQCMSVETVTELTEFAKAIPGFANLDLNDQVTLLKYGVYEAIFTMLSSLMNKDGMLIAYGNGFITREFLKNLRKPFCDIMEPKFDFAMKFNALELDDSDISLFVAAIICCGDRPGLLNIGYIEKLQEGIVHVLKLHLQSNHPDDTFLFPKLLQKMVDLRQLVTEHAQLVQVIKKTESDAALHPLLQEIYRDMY
In words: Agonist activity at mouse PPARalpha expressed in CV1 cells co-expressing tk-PPRE-luciferase vector assessed as transient transactivation at 20 uM after 24 hrs by luciferase reporter gene assay relative to GW0746. The method, boiled down:
as §1

Structures are written as SMILES. Calls of active or inactive are those of the source.

The source of these data is ChEMBL document CHEMBL1770086, “Design and synthesis of benzoxazole containing indole analogs as peroxisome proliferator-activated receptor-γ/δ dual agonists” (Bioorg Med Chem Lett, 2011).

For the molecule `CN(CCOc1ccc2cc(C(=O)O)n(C)c2c1)c1nc2ccccc2o1`, the outcome in experiment [1], in experiment [2] and in experiment [3] was inactive.

For `COC(=O)Cc1cn(CC(=O)OC)c2ccc(OCCCN(C)c3nc4ccccc4o3)cc12`, the outcome in experiment [1] and in experiment [3] was inactive. Further, the Activity in experiment [2] amounted to 37.1%.

For the molecule `CN(CCOc1ccc2cc(C(=O)O)[nH]c2c1)c1nc2ccccc2s1`, in experiment [1], the Activity worked out at 14.6%. Also, the result in experiment [2] and in experiment [3] was inactive.

Consider `COC(=O)Cc1c[nH]c2ccc(OCCCN(C)c3nc4ccccc4o3)cc12`, for which the result in experiment [1] and in experiment [3] was inactive. The Activity in experiment [2] was determined as 42.1%.

`CN(CCOc1ccc2[nH]cc(CC(=O)O)c2c1)c1nc2ccccc2o1`: the outcome in experiment [1] and in experiment [3] was inactive. Further, the Activity in experiment [2] was determined as 28.1%.

As for `CCn1c(C(=O)O)cc2ccc(OCCN(C)c3nc4ccccc4o3)cc21`, the outcome in experiment [1] and in experiment [3] was inactive. Further, in experiment [2], the Activity was 23.3%.

Consider `CCn1cc(CC(=O)O)c2cc(OCCN(C)c3nc4ccccc4o3)ccc21`, for which the Activity in experiment [1] came out at 32.9%; in experiment [2], 66.7%. The outcome in experiment [3] was inactive.

For `COC(=O)Cc1cn(Cc2ccc(F)cc2)c2ccc(OCCCN(C)c3nc4ccccc4o3)cc12`, the result in experiment [1], in experiment [2] and in experiment [3] was inactive.

With `CN(CCOc1ccc2cc(C(=O)O)[nH]c2c1)c1nc2ccccc2o1`, the outcome in experiment [1], in experiment [2] and in experiment [3] was inactive.

Consider `CN(CCOc1ccc2cc(C(=O)O)n(C)c2c1)c1nc2ccccc2s1`, for which the Activity in experiment [1] worked out at 27.9%; in experiment [2] it was 29.6%; in experiment [3], 13.6%.

Turning to `CCn1c(C(=O)O)cc2ccc(OCCN(C)c3nc4ccccc4s3)cc21`, the results for the Activity in experiment [1], in experiment [2] and in experiment [3] were 68.8%, 66.4% and 16.7%, respectively.

In the case of `CN(CCOc1ccc2cc(C(=O)O)n(Cc3ccccc3)c2c1)c1nc2ccccc2o1`, the Activity was found to be 33.4% in experiment [1], 43.9% in experiment [2] and 10% in experiment [3].

`CN(CCCOc1ccc2[nH]cc(CC(=O)O)c2c1)c1nc2ccccc2o1`: the result in experiment [1] and in experiment [3] was inactive. Further, the Activity in experiment [2] stood at 18.3%.

On to `COC(=O)Cc1cn(C(=O)c2ccc(Cl)cc2)c2ccc(OCCCN(C)c3nc4ccccc4o3)cc12`, for which the Activity is 18.3% in experiment [1] and 28.9% in experiment [2]. Also, the outcome in experiment [3] was inactive.

Regarding `CN(CCCOc1ccc2c(c1)c(CC(=O)O)cn2Cc1ccc(F)cc1)c1nc2ccccc2o1`, the result in experiment [1] was inactive. Moreover, the Activity worked out at 15.8% in experiment [2] and 13.3% in experiment [3].

`CN(CCOc1ccc2c(c1)c(CC(=O)O)cn2C)c1nc2ccccc2o1`: the result in experiment [1] was inactive. The Activity in experiment [2] was found to be 58.6%; in experiment [3] it was 28%.

Turning to `CN(CCCOc1ccc2c(c1)c(CC(=O)O)cn2CC(=O)O)c1nc2ccccc2o1`, the result in experiment [1], in experiment [2] and in experiment [3] was inactive.
